The source of these data is ChEMBL document CHEMBL3627612, “Hirsutinolide Series Inhibit Stat3 Activity, Alter GCN1, MAP1B, Hsp105, G6PD, Vimentin, TrxR1, and Importin α-2 Expression, and Induce Antitumor Effects against Human Glioma” (J Med Chem, 2015).

As usually defined, the IC50 is the point on the concentration scale where inhibition reaches its midpoint. A low value points to greater potency in that assay.

Active and inactive are the calls of the source. The calls are words filed in the database; no cut-off is given here.

Data set [1] deals with U-251. Description: Antimitotic activity in human U251MG cells assessed as defect in sister chromatid segragation at 0.1 uM after 15 hrs confocal microscopic analysis. Type of data set: functional, cell-based. An outline of the steps:
(§1)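 U251MG on coverslips synchronized by double thymidine block (2 mM), released 9 h, treated 15 h (8 μM; paclitaxel 100 nM). Fixed 4% paraformaldehyde, digitonin-permeabilized, BSA-blocked, stained for β-tubulin and MAP1B with DAPI counterstain; chromatid structure and segregation scored by confocal microscopy.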

Data set [2] deals with U-251. Kind of data set: Induction of apoptosis in human U251MG cells assessed as cleaved caspase-3 level at […] after 24 to 48 hrs by immunoblot analysis. Type of data set: functional, cell-based. (A western blot detects proteins with antibodies after separation by electrophoresis.)
Data set [3] has as its system U-251. Kind of data set: Induction of apoptosis in human U251MG cells assessed as PARP level at […] after 24 to 48 hrs by immunoblot analysis. Type of data set: functional, cell-based.
Data set [4] deals with U-251. Kind of data set: Antimitotic activity in human U251MG cells assessed as defect in chromatid structure at 0.1 uM after 15 hrs confocal microscopic analysis. Type of data set: functional, cell-based. The essentials: as §1
Data set [5] is described as follows: Cytotoxicity against mouse NIH/3T3 cells at 5uM after 72 hrs by cyquant cells. Particulars: nih3t3, 72 h. Type of data set: cell-based. An outline of the steps:
(§2)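 CyQuant proliferation assay after 72 h compound exposure of cultured cells; relative viability normalized to DMSO-treated control; IC50 values derived. Glioma lines grown in RPMI or DMEM with 10% FBS and 1% nonessential amino acids.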

For data set [6], the target named is T1, Signal transducer and activator of transcription 3 (Homo sapiens, UniProt P40763). Kind of data set: Inhibition of Stat3 activity in human U251MG cells assessed as phosphorylated Stat3 level at 5 uM after 0.5 to 24 hrs by immunoblot analysis. The settings on record: U-251. Type of data set: cell-based. The essentials:
(§3)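 U251MG cells treated with 5 μM compound for 0–24 h, or with 0–5 μM for 2 h. Whole-cell lysates immunoblotted for pStat3, Stat3, GAPDH. Control was 0.025% DMSO-treated cells.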

Data set [7] relates to U-251. Kind of data set: Antiproliferative activity against human U251MG cells at 5 uM for 72 hrs by cyquant assay. Type of data set: functional. An outline of the steps:
as §2

Data set [8] addresses T2, Signal transducer and activator of transcription 1 (Mus musculus) (UniProt P42225).
T2 sequence (whole entry): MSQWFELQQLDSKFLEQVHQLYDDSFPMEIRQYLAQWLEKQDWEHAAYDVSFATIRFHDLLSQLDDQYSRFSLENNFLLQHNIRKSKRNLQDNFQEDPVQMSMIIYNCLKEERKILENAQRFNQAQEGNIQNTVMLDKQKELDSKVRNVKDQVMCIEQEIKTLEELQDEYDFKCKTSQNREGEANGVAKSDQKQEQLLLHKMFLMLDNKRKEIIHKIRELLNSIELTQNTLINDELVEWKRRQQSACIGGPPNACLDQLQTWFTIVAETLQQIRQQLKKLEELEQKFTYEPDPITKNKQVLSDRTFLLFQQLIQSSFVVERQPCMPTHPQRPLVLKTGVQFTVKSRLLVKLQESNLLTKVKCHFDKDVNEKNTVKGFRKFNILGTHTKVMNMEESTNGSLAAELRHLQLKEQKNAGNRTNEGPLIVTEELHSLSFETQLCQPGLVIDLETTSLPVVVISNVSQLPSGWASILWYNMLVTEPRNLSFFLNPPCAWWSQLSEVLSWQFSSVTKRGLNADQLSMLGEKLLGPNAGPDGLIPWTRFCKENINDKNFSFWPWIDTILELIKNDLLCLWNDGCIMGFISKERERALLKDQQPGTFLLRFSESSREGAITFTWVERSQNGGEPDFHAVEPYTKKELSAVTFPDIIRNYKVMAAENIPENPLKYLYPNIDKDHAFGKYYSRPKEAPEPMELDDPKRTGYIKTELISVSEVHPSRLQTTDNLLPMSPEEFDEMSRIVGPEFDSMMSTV
Kind of data set: Inhibition of Stat1 dimer DNA binding activity in EGF-stimulated mouse NIH3T3 nuclear extract expressing human EGFR at 5 uM preincubated for 30 mins followed by addition of radiolabeled probe hSIE for 30 mins by EMSA. For orientation: A gel shift assay detects complexes by their altered migration in electrophoresis.

Data set [9] has as its target T3, Signal transducer and activator of transcription 1/ 3 (Mus musculus) (UniProt P42227+P42225). Kind of data set: Inhibition of Stat1:Stat3 dimer DNA binding activity in EGF-stimulated mouse NIH3T3 nuclear extract expressing human EGFR assessed as residual activity at 5 uM preincubated for 30 mins followed by addition of radiolabeled probe hSIE for 30 mins by EMSA. Type of data set: cell-free.

Data set [10] concerns SF-295. Description: Antiproliferative activity against human SF295 cells at 5 uM for 72 hrs by cyquant assay. Type of data set: functional, cell-based.
Data set [11] has as its target Signal transducer and activator of transcription 3 (Mus musculus) (UniProt P42227). Kind of data set: Inhibition of Stat3 dimer DNA binding activity in EGF-stimulated mouse NIH3T3 nuclear extract expressing human EGFR assessed as residual activity at 5 uM preincubated for 30 mins followed by addition of radiolabeled probe hSIE for 30 mins by EMSA.
Data set [12] has as its target T2, Signal transducer and activator of transcription 1 (Mus musculus). Description: Inhibition of Stat1 dimer DNA binding activity in EGF-stimulated mouse NIH3T3 nuclear extract expressing human EGFR assessed as residual activity at 5 uM preincubated for 30 mins followed by addition of radiolabeled probe hSIE for 30 mins by EMSA.
Data set [13] relates to MDA-MB-231. Kind of data set: Antiproliferative activity against human MDA-MB-231 cells at 5 uM for 72 hrs by cyquant assay. Type of data set: functional, cell-based.
In data set [14] the target is Signal transducer and activator of transcription 3 (Mus musculus) (UniProt P42227). Kind of data set: Inhibition of Stat3 dimer DNA binding activity in mouse NIH3T3/vSrc nuclear extract at 5 uM preincubated for 30 mins followed by addition of radiolabeled probe hSIE for 30 mins by EMSA.
Sequence of Signal transducer and activator of transcription 3 (Mus musculus) (P42227 whole entry): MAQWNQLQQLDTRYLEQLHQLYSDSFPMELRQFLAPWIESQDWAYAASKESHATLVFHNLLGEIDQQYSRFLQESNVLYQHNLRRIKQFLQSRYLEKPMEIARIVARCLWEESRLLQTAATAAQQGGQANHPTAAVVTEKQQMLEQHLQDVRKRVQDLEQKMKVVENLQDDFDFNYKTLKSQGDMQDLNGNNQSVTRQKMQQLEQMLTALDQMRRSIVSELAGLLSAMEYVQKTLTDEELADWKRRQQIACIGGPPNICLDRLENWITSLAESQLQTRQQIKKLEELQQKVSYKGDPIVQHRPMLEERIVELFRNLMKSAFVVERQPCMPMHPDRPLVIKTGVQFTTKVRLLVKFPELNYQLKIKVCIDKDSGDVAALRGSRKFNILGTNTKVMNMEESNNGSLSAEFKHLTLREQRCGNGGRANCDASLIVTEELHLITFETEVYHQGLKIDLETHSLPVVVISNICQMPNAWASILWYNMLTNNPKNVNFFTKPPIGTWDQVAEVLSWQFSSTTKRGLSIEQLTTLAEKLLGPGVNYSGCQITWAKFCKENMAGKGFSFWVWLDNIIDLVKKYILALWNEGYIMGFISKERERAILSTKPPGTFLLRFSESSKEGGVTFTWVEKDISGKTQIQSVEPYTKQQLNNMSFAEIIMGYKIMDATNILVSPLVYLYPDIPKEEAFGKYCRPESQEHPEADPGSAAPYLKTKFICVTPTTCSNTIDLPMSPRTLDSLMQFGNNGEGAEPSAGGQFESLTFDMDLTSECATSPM
In data set [15] the test system is NIH3T3. Kind of data set: Inhibition of Stat5 dimer DNA binding activity in EGF-stimulated mouse NIH3T3 nuclear extract expressing human EGFR at 5 uM preincubated for 30 mins followed by addition of radiolabeled probe MGFe for 30 mins by EMSA. Type of data set: cell-free.
In data set [16] the target is T1, Signal transducer and activator of transcription 3. The settings on record: U-251, 5 uM.
For data set [17], the target named is T3, Signal transducer and activator of transcription 1/ 3 (Mus musculus). The settings on record: NIH3T3, 5 uM.
In data set [18] the target is Signal transducer and activator of transcription 3 (Mus musculus) (UniProt P42227). Particulars: NIH3T3, 5 uM.
The target in data set [19] is T1, Signal transducer and activator of transcription 3. Description: Inhibition of Stat3 activity in human U251MG cells assessed as phosphorylated Stat3 level after 2 hrs by immunoblot analysis. Type of data set: cell-based. Particulars: U-251. An outline of the steps:
as §3

Data set [20] is described as follows: Antiproliferative activity against human U251MG cells for 72 hrs by cyquant assay. Type of data set: functional, cell-based. Particulars: U-251, 72 h. The essentials:
as §2

Data set [21] in a line: Cytotoxicity against mouse NIH/3T3 cells after 72 hrs by cyquant cells. Type of data set: cell-based. Particulars: NIH3T3, 72 h. The essentials: as §2

T1 sequence (P40763 whole entry): as the sequence (P42227 whole entry) above, with D760E counted along it

Consider `CC(=O)O[C@H]1C(=O)[C@@]2(C)[C@H]([C@H](OC(=O)c3ccccc3)[C@]3(O)C[C@H](OC(=O)[C@H](O)[C@@H](NC(=O)c4ccccc4)c4ccccc4)C(C)=C1C3(C)C)[C@]1(OC(C)=O)CO[C@@H]1C[C@@H]2O`, for which the result in data set [1], in data set [2], in data set [3] and in data set [4] was Active.

As to `C/C=C(/C)C(=O)O[C@H]1C[C@@H](C)[C@]2(O)CC[C@](C)(/C=C3/OC(=O)C(CO)=C31)O2`, the Activity entry in data set [5] was “Non-toxic”; in data set [9] it was 71%; in data set [11], 63%; in data set [12], 61%. In addition, the inhibition entry in data set [6], in [7] and in [14] was “Active” in each case. Further, the inhibition result in data set [8], in data set [10], in data set [13] and in [15] was “inactive” throughout.

For `CC(C)=CCC/C(C)=C/C(=O)OCC1=C2/C(=C\[C@@]3(C)CC[C@](O)(O3)[C@H](C)C[C@@H]2O)OC1=O`, the inhibition result in data set [16] was “inactive”. Besides, the inhibition result in data set [7], in data set [8], in data set [17], in [18] and in data set [14] was “Active” in each case. Also, the inhibition result in data set [19] was “Dose-dependent effect”. Moreover, the IC50 in [20] was 1000 nM; in data set [21], > 5000 nM.
